{"source": "ChEMBL document CHEMBL1140385", "about": "“Synthesis and antibacterial activity of 3-substituted-6-(3-ethyl-4-methylanilino)uracils” (J Med Chem, 2005)", "key": {"Bacillus subtilis": {"system": "Bacillus subtilis", "test": "In vitro minimum inhibitory concentration against Bacillus subtilis upon incubation at 37 degree C for 16 to 24 h", "assay_type": "functional"}, "Enterococcus faecium [1]": {"system": "Enterococcus faecium", "test": "In vitro minimum inhibitory concentration against Enterococcus fecium upon incubation at 37 degree C for 16 to 24 hr by dissolving in DMSO (1%)", "assay_type": "functional", "outline": "(§1)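 Broth microdilution (modified NCCLS M7-A4). Enterococci grown to log phase in brain-heart infusion broth, seeded at (3-7) × 10⁵ CFU/mL. Compounds 2-fold diluted from DMSO stocks, 20 to 1.25 µg/mL, final 1% DMSO, in duplicate. Incubated 37 °C, 16-24 h, with shaking. OD600 read.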"}, "Enterococcus faecalis [2]": {"system": "Enterococcus faecalis", "test": "In vitro minimum inhibitory concentration against Enterococcus faecalis upon incubation at 37 degree C for 16 to 24 hr by dissolving in DMSO (1%)", "assay_type": "functional", "outline": "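Log-phase E. faecalis was grown in brain-heart infusion broth and seeded at (3-7) × 10^5 CFU/mL. Duplicate 2-fold dilutions ran from 20 to 1.25 µg/mL, final 1% DMSO. After 16-24 h at 37 °C with shaking, OD600 was read.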"}, "Staphylococcus aureus [3]": {"system": "Staphylococcus aureus", "test": "In vitro minimum inhibitory concentration against Staphylococcus aureus upon incubation at 37 degree C for 16 to 24 hr by dissolving in DMSO (1%)", "assay_type": "functional"}, "Staphylococcus aureus [4]": {"system": "Staphylococcus aureus", "test": "In vitro minimum inhibitory concentration against Staphylococcus aureus (Smith) upon incubation at 37 degree C for 16 to 24 hr by dissolving in DMSO (1%)", "assay_type": "functional"}, "Enterococcus faecium [5]": {"system": "Enterococcus faecium", "test": "In vitro minimum inhibitory concentration against Vancomycin resistant Enterococci faecium upon incubation at 37 degree C for 16 to 24 hr by dissolving in DMSO (1%)", "assay_type": "functional", "outline": "as §1"}, "Staphylococcus aureus [6]": {"system": "Staphylococcus aureus", "test": "In vitro minimum inhibitory concentration against Methicillin-resistant Staphylococcus aureus upon incubation at 37 degree C for 16 to 24 hr by dissolving in DMSO (1%)", "assay_type": "functional", "outline": "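Broth microdilution (modified NCCLS M7-A4). Staphylococci grown to log phase in Luria broth, seeded at (3-7) × 10⁵ CFU/mL. Compounds 2-fold diluted from DMSO stocks, 20 to 1.25 µg/mL, final 1% DMSO, in duplicate. Incubated 37 °C, 16-24 h, with shaking. OD600 read.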"}, "Enterococcus faecalis [7]": {"system": "Enterococcus faecalis", "test": "Serum effect on MIC of compound was measured against Enterococcus faecalis as ratio of MIC value in presence and absence of 50% fetal calf serum", "assay_type": "functional", "outline": "(§2)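 Broth microdilution MIC was repeated with 50% fetal calf serum added to the growth medium (LB for S. aureus, brain-heart infusion broth for E. faecalis). The inoculum was (3-7) × 10^5 CFU/mL in 1% DMSO, incubated at 37 °C for 16-24 h, and read by OD600. The serum effect is the MIC with serum relative to the MIC without serum.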"}, "Staphylococcus aureus [8]": {"system": "Staphylococcus aureus", "test": "Serum effect on MIC against Staphylococcus aureus (Smith) as ratio of MIC value in presence and absence of 50% fetal calf serum", "assay_type": "functional", "outline": "as §2"}, "Staphylococcus aureus [9]": {"system": "Staphylococcus aureus", "test": "Effect on survival of staphylococcus aureus (Smith) ip-infected mice at a concentration 10 mg/kg", "assay_type": "functional", "outline": "(§3)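 Male pathogen-free Swiss-Webster mice (20-24 g), groups of five, infected ip with ca. 10⁸ CFU log-phase S. aureus Smith (grown 37 °C in LB, washed, in 0.5 mL LB). Single ip dose 15 min post-infection, in 10% DMSO/peanut oil or PBS. Survivors counted at 72 h post-infection.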"}, "[10]": {"target": "DNA polymerase III PolC-type (Bacillus subtilis (strain 168), UniProt P13267)", "sequence (P13267 whole entry)": "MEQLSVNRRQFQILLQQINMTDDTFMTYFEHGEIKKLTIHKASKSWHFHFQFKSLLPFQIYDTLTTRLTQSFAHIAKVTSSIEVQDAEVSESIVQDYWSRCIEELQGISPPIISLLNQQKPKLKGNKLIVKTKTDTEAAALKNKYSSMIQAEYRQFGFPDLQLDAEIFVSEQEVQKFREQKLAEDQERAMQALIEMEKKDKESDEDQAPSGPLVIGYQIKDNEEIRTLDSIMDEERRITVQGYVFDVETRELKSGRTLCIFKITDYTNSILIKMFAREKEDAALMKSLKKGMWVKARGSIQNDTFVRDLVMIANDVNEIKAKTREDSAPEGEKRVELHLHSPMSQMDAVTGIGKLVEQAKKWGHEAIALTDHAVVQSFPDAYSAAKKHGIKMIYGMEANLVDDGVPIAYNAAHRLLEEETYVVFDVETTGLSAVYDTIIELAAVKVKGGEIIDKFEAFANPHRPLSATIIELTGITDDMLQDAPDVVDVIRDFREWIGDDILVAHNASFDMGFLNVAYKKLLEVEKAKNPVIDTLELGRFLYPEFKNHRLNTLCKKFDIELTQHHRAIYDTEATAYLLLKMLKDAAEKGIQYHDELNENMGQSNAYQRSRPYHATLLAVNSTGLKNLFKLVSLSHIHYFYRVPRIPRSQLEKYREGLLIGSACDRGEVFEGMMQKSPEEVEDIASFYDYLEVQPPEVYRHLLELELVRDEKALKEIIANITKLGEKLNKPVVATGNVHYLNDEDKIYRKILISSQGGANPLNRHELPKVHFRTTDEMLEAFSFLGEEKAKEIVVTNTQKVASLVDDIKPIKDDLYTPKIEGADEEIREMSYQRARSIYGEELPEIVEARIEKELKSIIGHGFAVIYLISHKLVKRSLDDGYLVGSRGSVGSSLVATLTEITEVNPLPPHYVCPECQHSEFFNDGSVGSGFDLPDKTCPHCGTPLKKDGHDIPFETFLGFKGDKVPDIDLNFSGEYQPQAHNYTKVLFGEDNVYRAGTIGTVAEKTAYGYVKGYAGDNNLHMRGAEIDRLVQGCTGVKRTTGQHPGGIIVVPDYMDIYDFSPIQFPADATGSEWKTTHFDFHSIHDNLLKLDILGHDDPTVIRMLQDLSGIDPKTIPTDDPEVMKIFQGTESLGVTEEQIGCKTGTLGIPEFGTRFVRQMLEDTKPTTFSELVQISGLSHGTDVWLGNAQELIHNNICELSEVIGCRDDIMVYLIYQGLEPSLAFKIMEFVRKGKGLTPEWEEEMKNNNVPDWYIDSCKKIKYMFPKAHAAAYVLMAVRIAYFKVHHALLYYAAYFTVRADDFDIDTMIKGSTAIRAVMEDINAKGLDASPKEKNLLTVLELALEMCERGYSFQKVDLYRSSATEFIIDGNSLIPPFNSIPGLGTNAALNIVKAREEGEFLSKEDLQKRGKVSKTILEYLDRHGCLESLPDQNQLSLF", "test": "Inhibitory concentration against Bacillus subtilis DNA polymerase IIIC using [3H]dTMP 250 pM (30 degree C for 10 min)", "outline": "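Homogeneous recombinant B. subtilis pol IIIC, 0.025-0.06 units, acted on activated calf thymus DNA with Mg2+, DTT, glycerol, dATP, dCTP, dTTP and [3H]dTTP, without dGTP. Compounds were serially diluted from DMSO. Reactions ran 10 min at 30 °C, were stopped with TCA-pyrophosphate, and the filter-collected precipitate was scintillation counted. Apparent Ki was read directly from this truncated assay; average standard deviation ±44%.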"}, "Staphylococcus aureus [11]": {"system": "Staphylococcus aureus", "test": "Effect on survival of staphylococcus aureus (Smith) ip-infected mice at 20 mg/kg", "assay_type": "functional", "outline": "as §3"}, "Staphylococcus aureus [12]": {"system": "Staphylococcus aureus", "test": "Effect on survival of staphylococcus aureus (Smith) ip-infected mice at a concentration 20 mg/kg", "assay_type": "functional", "outline": "as §3"}}}
{"compound": "CCn1cc(C(=O)O)c(=O)c2cc(F)c(N3CCNCC3)cc21", "note": "[NORFLOXACIN]", "values": [{"measurement": "MIC", "setting": "Bacillus subtilis", "value": 0.313, "unit": "µg/mL"}, {"measurement": "MIC", "setting": "Enterococcus faecium [1]", "value": 10, "unit": "µg/mL"}, {"measurement": "MIC", "setting": "Enterococcus faecalis [2]", "value": 2.5, "unit": "µg/mL"}, {"measurement": "MIC", "setting": "Staphylococcus aureus [3]", "value": 0.625, "unit": "µg/mL"}, {"measurement": "MIC", "setting": "Staphylococcus aureus [4]", "value": 0.156, "unit": "µg/mL"}, {"measurement": "MIC", "setting": "Enterococcus faecium [5]", "value": 80, "unit": "µg/mL"}, {"measurement": "MIC", "setting": "Staphylococcus aureus [6]", "value": 40, "unit": "µg/mL"}, {"measurement": "MIC+/MIC-", "setting": "Enterococcus faecalis [7]", "value": 2.2}, {"measurement": "MIC+/MIC-", "setting": "Staphylococcus aureus [8]", "value": 0.4}]}
{"compound": "CCc1cc(Nc2cc(=O)n(CCCC#N)c(=O)[nH]2)ccc1C", "values": [{"measurement": "MIC", "setting": "Enterococcus faecium [1]", "value": 5, "unit": "µg/mL"}, {"measurement": "MIC", "setting": "Enterococcus faecalis [2]", "value": 5, "unit": "µg/mL"}, {"measurement": "MIC", "setting": "Staphylococcus aureus [3]", "value": 5, "unit": "µg/mL"}, {"measurement": "MIC", "setting": "Enterococcus faecium [5]", "value": 5, "unit": "µg/mL"}, {"measurement": "MIC", "setting": "Staphylococcus aureus [6]", "value": 5, "unit": "µg/mL"}, {"measurement": "MIC+/MIC-", "setting": "Staphylococcus aureus [8]", "value": 5.4}, {"measurement": "Activity", "setting": "Staphylococcus aureus [9]", "value": 2}]}
{"compound": "CCc1cc(Nc2cc(=O)n(CCOCCOc3ccccc3)c(=O)[nH]2)ccc1C", "values": [{"measurement": "MIC", "setting": "Bacillus subtilis", "value": "< 1.25", "unit": "µg/mL"}, {"measurement": "MIC", "setting": "Enterococcus faecium [1]", "value": 2.5, "unit": "µg/mL"}, {"measurement": "MIC", "setting": "Enterococcus faecalis [2]", "value": 5, "unit": "µg/mL"}, {"measurement": "MIC", "setting": "Staphylococcus aureus [3]", "value": 20, "unit": "µg/mL"}, {"measurement": "MIC", "setting": "Staphylococcus aureus [4]", "value": 20, "unit": "µg/mL"}, {"measurement": "MIC", "setting": "Enterococcus faecium [5]", "value": 5, "unit": "µg/mL"}, {"measurement": "MIC", "setting": "Staphylococcus aureus [6]", "value": 20, "unit": "µg/mL"}, {"measurement": "Ki", "setting": "[10]", "value": 56, "unit": "nM"}, {"measurement": "MIC+/MIC-", "setting": "Staphylococcus aureus [8]", "value": ">5.6"}]}
{"compound": "CCc1cc(Nc2cc(=O)n(CCCCN3CCOCC3)c(=O)[nH]2)ccc1C", "values": [{"measurement": "MIC", "setting": "Enterococcus faecium [1]", "value": 2.5, "unit": "µg/mL"}, {"measurement": "MIC", "setting": "Enterococcus faecalis [2]", "value": 5, "unit": "µg/mL"}, {"measurement": "MIC", "setting": "Staphylococcus aureus [3]", "value": 10, "unit": "µg/mL"}, {"measurement": "MIC", "setting": "Enterococcus faecium [5]", "value": 5, "unit": "µg/mL"}, {"measurement": "MIC", "setting": "Staphylococcus aureus [6]", "value": 10, "unit": "µg/mL"}, {"measurement": "Activity", "setting": "Staphylococcus aureus [11]", "value": 4}, {"measurement": "MIC+/MIC-", "setting": "Enterococcus faecalis [7]", "value": 3.2}, {"measurement": "MIC+/MIC-", "setting": "Staphylococcus aureus [8]", "value": 2.3}, {"measurement": "Activity", "setting": "Staphylococcus aureus [9]", "value": 2}]}
{"compound": "CCc1cc(Nc2cc(=O)n(CCCO)c(=O)[nH]2)ccc1C", "values": [{"measurement": "MIC", "setting": "Bacillus subtilis", "value": "< 1.25", "unit": "µg/mL"}, {"measurement": "MIC", "setting": "Enterococcus faecium [1]", "value": 2.5, "unit": "µg/mL"}, {"measurement": "MIC", "setting": "Enterococcus faecalis [2]", "value": 5, "unit": "µg/mL"}, {"measurement": "MIC", "setting": "Staphylococcus aureus [3]", "value": 2.5, "unit": "µg/mL"}, {"measurement": "MIC", "setting": "Staphylococcus aureus [4]", "value": 5, "unit": "µg/mL"}, {"measurement": "MIC", "setting": "Enterococcus faecium [5]", "value": 2.5, "unit": "µg/mL"}, {"measurement": "MIC", "setting": "Staphylococcus aureus [6]", "value": 5, "unit": "µg/mL"}, {"measurement": "Ki", "setting": "[10]", "value": 130, "unit": "nM"}, {"measurement": "MIC+/MIC-", "setting": "Staphylococcus aureus [8]", "value": 5.6}]}
{"compound": "CN[C@H](CC(C)C)C(=O)N[C@H]1C(=O)N[C@@H](CC(N)=O)C(=O)N[C@H]2C(=O)N[C@H]3C(=O)N[C@H](C(=O)N[C@H](C(=O)O)c4cc(O)cc(O)c4-c4cc3ccc4O)[C@H](O)c3ccc(c(Cl)c3)Oc3cc2cc(c3O[C@@H]2O[C@H](CO)[C@@H](O)[C@H](O)[C@H]2O[C@H]2C[C@](C)(N)[C@H](O)[C@H](C)O2)Oc2ccc(cc2Cl)[C@H]1O", "note": "[VANCOMYCIN]", "values": [{"measurement": "Activity", "setting": "Staphylococcus aureus [12]", "value": 5}, {"measurement": "MIC", "setting": "Enterococcus faecium [1]", "value": 1.25, "unit": "µg/mL"}, {"measurement": "MIC", "setting": "Enterococcus faecalis [2]", "value": 0.625, "unit": "µg/mL"}, {"measurement": "MIC", "setting": "Enterococcus faecium [5]", "value": "> 20", "unit": "µg/mL"}, {"measurement": "MIC", "setting": "Staphylococcus aureus [6]", "value": 0.625, "unit": "µg/mL"}, {"measurement": "Activity", "setting": "Staphylococcus aureus [9]", "value": 5}]}
{"compound": "CCc1cc(Nc2cc(=O)n(CCN3CCOCC3)c(=O)[nH]2)ccc1C", "values": [{"measurement": "MIC", "setting": "Enterococcus faecalis [2]", "value": 5, "unit": "µg/mL"}, {"measurement": "MIC", "setting": "Staphylococcus aureus [3]", "value": 10, "unit": "µg/mL"}, {"measurement": "MIC", "setting": "Enterococcus faecium [5]", "value": 5, "unit": "µg/mL"}, {"measurement": "MIC", "setting": "Staphylococcus aureus [6]", "value": 5, "unit": "µg/mL"}, {"measurement": "MIC+/MIC-", "setting": "Enterococcus faecalis [7]", "value": 2.7}, {"measurement": "MIC+/MIC-", "setting": "Staphylococcus aureus [8]", "value": 5.5}]}
